# ChEMBL document CHEMBL1149174, “Synthesis and structure-activity relationship of acrylamides as KCNQ2 potassium channel openers” (J Med Chem, 2004)
# Target: Potassium voltage-gated channel subfamily KQT member 2 (Mus musculus) (UniProt Q9Z351)
# Assay: Ability to open cloned mKCNQ2 channel expressed in Xenopus laevis oocytes at 10 uM expressed as percent of compound-free control current at -40 mV
# Assay type: functional, cell-based
# Details: Oocyte
# Outline: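 Two-electrode voltage clamp of Xenopus laevis oocytes injected with ~50 nL mKCNQ2 cRNA, kept at 17 °C in ND96 (mM: NaCl 90, KCl 1.0, CaCl2 1.0, MgCl2 1.0, HEPES 5.0, pH 7.5) with 5% horse serum and penicillin/streptomycin. Holding potential -90 mV, 10 mV steps from -80 to +40 mV. Current at -40 mV with 10 μM compound taken as % of compound-free control; mean ± SEM of ≥5 oocytes.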
# Sequence of Potassium voltage-gated channel subfamily KQT member 2 (Mus musculus) (Q9Z351 whole entry): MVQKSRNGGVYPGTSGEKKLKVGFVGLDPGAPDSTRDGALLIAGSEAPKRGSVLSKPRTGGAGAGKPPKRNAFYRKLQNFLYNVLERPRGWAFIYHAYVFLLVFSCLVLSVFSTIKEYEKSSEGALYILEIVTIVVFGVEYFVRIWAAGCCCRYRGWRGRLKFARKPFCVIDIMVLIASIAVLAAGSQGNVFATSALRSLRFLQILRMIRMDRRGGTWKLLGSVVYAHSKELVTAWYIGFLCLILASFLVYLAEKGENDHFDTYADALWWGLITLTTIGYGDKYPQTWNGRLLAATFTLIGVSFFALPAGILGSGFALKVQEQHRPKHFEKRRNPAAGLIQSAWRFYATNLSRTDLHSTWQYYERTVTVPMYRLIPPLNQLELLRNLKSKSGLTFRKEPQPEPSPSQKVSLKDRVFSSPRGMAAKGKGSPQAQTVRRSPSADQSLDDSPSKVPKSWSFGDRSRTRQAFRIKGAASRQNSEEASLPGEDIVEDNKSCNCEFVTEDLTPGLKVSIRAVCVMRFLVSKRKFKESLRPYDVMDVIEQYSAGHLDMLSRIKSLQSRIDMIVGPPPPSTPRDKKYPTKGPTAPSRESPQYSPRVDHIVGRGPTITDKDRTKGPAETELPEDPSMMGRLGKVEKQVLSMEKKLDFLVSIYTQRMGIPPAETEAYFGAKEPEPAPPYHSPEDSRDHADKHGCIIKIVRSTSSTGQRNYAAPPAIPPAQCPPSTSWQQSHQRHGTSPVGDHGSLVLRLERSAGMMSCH
row,Structure (SMILES),KCNQ2 current at -40 mV as percent of compound-free control [%]
1,COc1ccc(/C=C/C(=O)N[C@@H](C)c2cccc(N3CCOCC3)c2)cc1,140
2,COc1ccc(N2CCOCC2)cc1[C@H](C)NC(=O)/C=C/c1ccccc1,98
3,C[C@H](NC(=O)/C=C/c1ccc(F)cc1)c1cccc(N2CCOCC2)c1,88
4,C[C@H](NC(=O)/C=C/c1ccc(F)cc1)c1ccc(F)c(N2CCOCC2)c1,142
5,O=C(/C=C/c1ccccc1)NCc1cccc(N2CCOCC2)c1,110
6,C[C@@H](c1cccc(N2CCOCC2)c1)N(C)C(=O)/C=C/c1ccccc1,72
7,C[C@H](NC(=O)CCc1ccccc1)c1cccc(N2CCOCC2)c1,105
8,C[C@H](NC(=O)/C=C/c1ccccc1F)c1cccc(N2CCN(C)CC2)c1,107
9,CC1CN(c2cccc([C@H](C)NC(=O)/C=C/c3ccccc3)c2)CC(C)O1 (stereo partly specified),138
10,C[C@H](NC(=O)/C=C/c1ccc(F)cc1F)c1cccc(N2CCOCC2)c1,124
11,C[C@H](NC(=O)/C=C/c1ccccc1)c1cccc(N(C)C)c1,110
12,C[C@H](NC(=O)/C=C/c1cc(F)ccc1F)c1cccc(N2CCOCC2)c1,102
13,C[C@H](NC/C=C/c1ccccc1)c1cccc(N2CCOCC2)c1,98
14,CC1CN(c2cccc([C@H](C)NC(=O)/C=C/c3ccc(F)cc3)c2)CC(C)O1 (stereo partly specified),133
15,COc1ccccc1/C=C/C(=O)N[C@@H](C)c1cccc(N2CCOCC2)c1,99
16,CC1=C(C(=O)N[C@@H](C)c2cccc(N3CCOCC3)c2)Cc2ccccc21,101
17,COc1cccc(/C=C/C(=O)N[C@@H](C)c2cccc(N3CCOCC3)c2)c1,132
18,C[C@H](NC(=O)/C=C/c1ccccc1)c1cccc(N2CC3CC2CO3)c1 (stereo partly specified),104
19,COc1ccc([C@H](C)NC(=O)/C=C/c2ccccc2)cc1N1CCOCC1,96
20,C[C@@H](NC(=O)/C=C/c1ccccc1)c1cccc(N2CCOCC2)c1,96
21,C[C@H](NC(=O)/C=C/c1cccc(F)c1)c1cccc(N2CCOCC2)c1,127
22,C[C@H](NC(=O)/C=C/c1ccccc1)c1cccc(N2CCCOCC2)c1,110
23,C[C@H](NC(=O)/C=C/c1ccccc1)c1cccc(N2CCOCC2)c1,163
24,CC1CN(c2cccc([C@H](C)NC(=O)/C=C/c3ccccc3F)c2)CC(C)O1 (stereo partly specified),135
25,C[C@H](NC(=O)/C=C/c1ccccc1F)c1cccc(N2CCOCC2)c1,121
26,C[C@H](NC(=O)/C=C/c1ccccc1)c1ccc(F)c(N2CCOCC2)c1,129
